This is an account of results in ChEMBL document CHEMBL4837214, “Design, synthesis, and biological evaluation of novel tetrahydroprotoberberine derivatives to reduce SREBPs expression for the treatment of hyperlipidemia” (Eur J Med Chem, 2021).

Calls of active or inactive are those of the source. The calls are words filed in the database; no cut-off is given here.

Data set [1] has as its system Mus musculus. Briefly: Hypolipidemic activity in high fat diet-induced C57BL/6J mouse assessed as reduction in SREBPs expression in liver at 170 to 340 mg/kg, po administered daily for 6 weeks by Western blot analysis. It is filed as functional, organism-based. As to conditions: dose 170-340 mg/kg. Summed up: (§1)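 Male C57BL/6J mice, six weeks old, fed a 45%-fat diet (HFD) for 15 weeks; chow-fed mice served as controls. Obese mice were randomized to vehicle (0.1% w/v CMC-Na) or 170 or 340 mg/kg, gavaged daily for 6 weeks while diet continued. Body weight, food intake, organ weights, serum lipids, tissue histology (H&E, Oil red O), liver SREBP blots and liver qPCR followed.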

Data set [2] can be described thus: Half life in Sprague-Dawley rat at 1 mg/kg, iv measured upto 12 hrs by LC-MS/MS analysis. It counts as ADME, organism-based. As to conditions: in vivo. A digest of the protocol:
(§2)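 Six SD rats split into two groups of three, dosed 1 mg/kg IV or 10 mg/kg orally. IV blood drawn at 2, 5, 15, 30 min and 1, 2, 4, 6, 8, 12 h. Oral blood drawn at 5, 15, 30 min and 1, 2, 4, 6, 8, 12, 24 h. Serum drug measured by LC/MS/MS. Parameters are the average of three runs.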

Data set [3] in a line: Cmax in Sprague-Dawley rat at 1 mg/kg, iv measured upto 12 hrs by LC-MS/MS analysis. It counts as ADME, organism-based. Also on record: route intravenous, dose 1 mg/kg, time <=12. The conditions noted are these: in vivo. Summed up: as §2
Data set [4] concerns Mus musculus. Briefly: Hypolipidemic activity in high fat diet-fed C57BL/6J mouse assessed as reduction in epididymal fat/body weight ratio at 170 to 340 mg/kg/day, po administered for 6 weeks. It counts as functional, organism-based. As to conditions: dose 170-340 mg/kg/day. A digest of the protocol: as §1
Data set [5] relates to Mus musculus. Briefly: […] activity in high fat diet-induced C57BL/6J mouse assessed as reduction in ACC mRNA level in liver at 170 to 340 mg/kg, po administered daily for 6 weeks by qRT-PCR analysis. It is filed as functional, organism-based. The conditions noted are these: dose 170-340 mg/kg. Summed up:
as §1

In data set [6] the test system is HepG2. Briefly: Down regulation of SCD gene expression in human HepG2 cells by qRT-PCR analysis. It is filed as functional, cell-based.
Data set [7] deals with Mus musculus. Briefly: […] activity in high fat diet-induced C57BL/6J mouse assessed as reduction in Scd mRNA level in liver at 170 to 340 mg/kg, po administered daily for 6 weeks by qRT-PCR analysis. It is filed as functional, organism-based. As to conditions: dose 170-340 mg/kg. A digest of the protocol: as §1
For data set [8], the system named is HepG2. Briefly: Down regulation of ACC gene expression in human HepG2 cells by qRT-PCR analysis. It counts as functional, cell-based.
Data set [9] has as its target T1, Sterol regulatory element-binding protein 1 (Homo sapiens) (UniProt P36956).
T1 sequence (whole entry): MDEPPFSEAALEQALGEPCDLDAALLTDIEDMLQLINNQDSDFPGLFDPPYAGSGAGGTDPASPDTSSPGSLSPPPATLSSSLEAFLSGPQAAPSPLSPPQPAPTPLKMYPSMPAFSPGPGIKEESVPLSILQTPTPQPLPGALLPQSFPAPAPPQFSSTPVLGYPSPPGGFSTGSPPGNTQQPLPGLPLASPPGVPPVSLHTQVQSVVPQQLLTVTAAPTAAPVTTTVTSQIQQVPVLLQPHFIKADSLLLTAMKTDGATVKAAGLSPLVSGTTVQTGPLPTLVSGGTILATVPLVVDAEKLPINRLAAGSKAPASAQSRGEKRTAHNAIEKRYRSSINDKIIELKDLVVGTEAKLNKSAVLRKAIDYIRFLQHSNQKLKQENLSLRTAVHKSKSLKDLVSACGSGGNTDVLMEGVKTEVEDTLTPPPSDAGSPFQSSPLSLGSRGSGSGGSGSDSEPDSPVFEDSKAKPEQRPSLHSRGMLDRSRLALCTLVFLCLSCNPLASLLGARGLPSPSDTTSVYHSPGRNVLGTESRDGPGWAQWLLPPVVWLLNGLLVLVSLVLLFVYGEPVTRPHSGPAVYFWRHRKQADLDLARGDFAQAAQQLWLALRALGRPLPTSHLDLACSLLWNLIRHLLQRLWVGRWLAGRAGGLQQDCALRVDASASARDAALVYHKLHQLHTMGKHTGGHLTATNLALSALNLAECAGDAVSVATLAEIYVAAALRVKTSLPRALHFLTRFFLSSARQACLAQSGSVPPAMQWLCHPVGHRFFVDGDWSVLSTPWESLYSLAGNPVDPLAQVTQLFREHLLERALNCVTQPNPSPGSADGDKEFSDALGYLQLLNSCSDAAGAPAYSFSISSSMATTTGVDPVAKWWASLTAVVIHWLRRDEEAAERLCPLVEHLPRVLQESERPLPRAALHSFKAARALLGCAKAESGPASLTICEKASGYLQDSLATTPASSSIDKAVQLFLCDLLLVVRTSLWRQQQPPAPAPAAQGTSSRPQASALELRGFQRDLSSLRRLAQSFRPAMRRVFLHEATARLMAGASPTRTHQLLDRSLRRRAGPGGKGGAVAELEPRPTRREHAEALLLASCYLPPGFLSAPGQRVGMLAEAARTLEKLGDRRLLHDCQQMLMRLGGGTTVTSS
Briefly: Induction of SREBP degradation expressed in human HEK293T cells assessed as increase in SREBP ubiquitination at 10 uM after 24 hrs by Western blot analysis. It counts as cell-based. Summed up: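 293T cells seeded at 3×10⁶ per dish and transfected next day with flag-SREBP1 or flag-SREBP2 plus HA-ubiquitin. On day 2 medium replaced with DMSO or compound. On day 3 cells lysed in IP buffer and cleared at 12,000 rpm, 4 °C. Supernatant immunoprecipitated overnight at 4 °C with flag antibody or IgG. Ubiquitylated SREBPs detected by Western blot.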

The test system of data set [10] is Mus musculus. Briefly: […] activity in high fat diet-induced C57BL/6J mouse assessed as reduction in Fasn mRNA level in liver at 170 to 340 mg/kg, po administered daily for 6 weeks by qRT-PCR analysis. It is filed as functional, organism-based. The conditions noted are these: dose 170-340 mg/kg. A digest of the protocol:
as §1

Data set [11] is described as follows: Clearance in Sprague-Dawley rat at 1 mg/kg, iv measured upto 12 hrs by LC-MS/MS analysis. The conditions noted are these: in vivo. It is filed as ADME, organism-based. A digest of the protocol: as §2
The nature of data set [12]: AUC (0 to infinity) in Sprague-Dawley rat at 10 mg/kg, po measured upto 24 hrs by LC-MS/MS analysis. It is filed as ADME, organism-based. Also on record: route oral, dose 10 mg/kg, time <=24. As to conditions: in vivo. A digest of the protocol:
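Six SD rats split into two groups (n=3 each), dosed once either intravenously at 1 mg/kg or orally at 10 mg/kg. Blood sampled at 2 min–12 h after IV dosing and at 5 min–24 h after oral dosing. Serum drug level measured by LC/MS/MS. AUC0-∞ is the mean of three runs.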

Data set [13] can be described thus: Half life in Sprague-Dawley rat at 10 mg/kg, po measured upto 24 hrs by LC-MS/MS analysis. It counts as ADME, organism-based. The conditions noted are these: in vivo. Summed up:
as §2

Data set [14] deals with T1, Sterol regulatory element-binding protein 1 (Homo sapiens). Briefly: Induction of SREBP degradation in human HepG2 cells at 10 uM preincubated with MG-132 for 1 hr followed by compound additon and measured after 4 hrs by Western blot analysis. It counts as cell-based. Summed up: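 HepG2 cells pretreated 1 h with MG-132 at […]. Medium then switched to MG-132 plus vehicle or compound at […] for 4 h. SREBPs detected in lysates by Western blot.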

The subject of data set [15] is Mus musculus. Briefly: Hypolipidemic activity in high fat diet-induced C57BL/6J mouse assessed as reduction in cell size of WAT at 170 to 340 mg/kg, po administered daily for 6 weeks by H and E staining based assay. It is filed as functional, organism-based. As to conditions: dose 170-340 mg/kg. A digest of the protocol: as §1

`COc1ccc2c(c1OCC1CCCCC1)CN1CCc3cc4c(cc3C1C2)OCO4` (stereo not given): the result in the data set on Mus musculus [1], with Mus musculus [4], in the data set with Mus musculus [5], in the data set with HepG2 [6], in the data set with Mus musculus [7] and with HepG2 [8] was Active. Moreover, the result (in data set [9]; in the data set with Mus musculus [10]; in the data set on Mus musculus [15]) was Active. Also, the half-life in data set [2] is 4.95 h; in data set [13], 5.36 h. In [3], this molecule returned a Cmax of 901 ng/mL. This molecule had a clearance in data set [11] of 25.8 mL/min/kg. This molecule yielded an exposure (AUC) in data set [12] of 4290 ng·h/mL. Besides, the result in data set [14] was inactive.
